{"source": "paper PMC8978309", "about": "(Materials Advances, 2022)", "key": {"[1]": {"assay": "Hydroxyapatite", "format": "binding", "details": "PBS pH 7.40, 37 °C", "method_in_brief": "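20 mg synthetic hydroxyapatite incubated with 3 mL test compound in PBS (0.5 mg mL−1) at 37 °C for 0–11 d. Controls were compound alone and HA alone in PBS. Supernatant collected daily and centrifuged (1500 rpm, 8 min). Bound fraction derived from the fall in supernatant absorbance at 208 nm. Experimental groups done in duplicate.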"}, "[2]": {"test_system": "normal osteoblast-like hFOB 1.19 cell line", "assay": "AlamarBlue cytotoxicity assay, hFOB 1.19", "format": "cell-based, human", "details": "for IC50: Homo sapiens", "method_in_brief": "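hFOB 1.19 osteoblast-like cells grown in 1:1 DMEM:F-12 with 0.3 mg mL−1 G418 and 10% FBS at 34 °C, 5% CO2. Seeded at 2.5 × 10^5 cell per mL, then preincubated 24 h at 34 °C. Exposed 24, 48 or 72 h to two-fold dilutions (0–200 μM), or to 1.9–15 μM. Read-out: 10% AlamarBlue, 4 h, fluorescence 560/590 nm, relative to medium control. IC50 by nonlinear regression; triplicates.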"}, "[3]": {"test_system": "human breast cancer MDA-MB-231 cell line", "assay": "AlamarBlue cytotoxicity assay, MDA-MB-231", "format": "cell-based", "details": "for IC50: Homo sapiens; for relative cell live (%RCL): MDA-MB-231, 15 μM", "method_in_brief": "(§1)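 MDA-MB-231 cells grown in DMEM with 1% Pen-Strep and 10% FBS at 37 °C, 5% CO2. Seeded at 2.5 × 10^5 cell per mL, then preincubated 24 h. […] Read-out: 10% AlamarBlue in PBS, 4 h, fluorescence ex 560/em 590 nm, normalised to medium control (100%). IC50 by nonlinear regression; triplicates, mean, SD, %CV.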"}, "[4]": {"assay": "AlamarBlue cytotoxicity assay, MDA-MB-231", "format": "cell-based, human", "details": "human, MDA-MB-231 cells", "method_in_brief": "as §1"}, "[5]": {"assay": "Dissolution profile in PBS", "format": "physicochemical", "details": "PBS pH 7.40, 37 °C", "method_in_brief": "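Powdered test compound dissolved in 100 mL PBS (pH 7.40) at 37 °C with constant stirring at 150 rpm for 48 h. Release followed by UV absorbance at 208 nm (scan 400–200 nm) against a reagent blank.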"}, "[6]": {"details": "cited from earlier work"}, "[7]": {"assay": "Dissolution profile in FaSSGF", "format": "physicochemical", "details": "FaSSGF pH 1.60, 37 °C", "method_in_brief": "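Test compound stirred in 100 mL fasted-state simulated gastric fluid (HCl/NaCl, pH 1.60) at 37 °C and 150 rpm for 36 h. Dissolved drug quantified directly by UV absorbance at 208 nm (400–200 nm scan) against a reagent blank.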"}}, "data": [{"smiles": "O=P(O)(O)C(O)(Cn1ccnc1)P(=O)(O)O", "note": "[ZOLE, zoledronate]", "values": [{"measurement": "time to reach maximum binding to HA", "setting": "[1]", "result": 8, "unit": "days"}, {"measurement": "maximum binding to HA", "setting": "[1]; 0–11 d", "result": 82, "unit": "%"}, {"measurement": "binding to HA", "setting": "[1]; in 1 d", "result": 15, "unit": "%"}, {"measurement": "IC50", "setting": "[2]; 24 h", "result": "> 200", "unit": "µM"}, {"measurement": "IC50", "setting": "[2]; 48 h", "result": "86 ± 3", "unit": "µM"}, {"measurement": "IC50", "setting": "[2]; 72 h", "result": "49 ± 4", "unit": "µM"}, {"measurement": "cell death (cell viability result in words)", "setting": "[2]; hFOB 1.19, 3.8–15 μM, after 24, 48, and 72 h", "result": "no significant cell death"}, {"measurement": "IC50", "setting": "[3]; MDA-MB-231, 24 h", "result": "> 200", "unit": "µM"}, {"measurement": "IC50", "setting": "[3]; MDA-MB-231, 48 h", "result": "> 200", "unit": "µM"}, {"measurement": "IC50", "setting": "[3]; MDA-MB-231, 72 h", "result": "35 ± 4", "unit": "µM"}, {"measurement": "%RCL", "setting": "[3]; MDA-MB-231, 3.8 μM, time not stated (Fig. 9b)", "result": "~100", "unit": "%"}, {"measurement": "relative cell live (%RCL)", "setting": "[3]; 48 h", "result": "80 ± 2", "unit": "%"}, {"measurement": "relative cell live (%RCL)", "setting": "[3]; 72 h", "result": "58 ± 2", "unit": "%"}, {"measurement": "viability at 1.9 µM", "setting": "[4]", "result": "~100", "unit": "%"}, {"measurement": "time to reach maximum dissolution / equilibrium solubility", "setting": "[5]", "result": 30, "unit": "min"}, {"measurement": "dissolution (ZOLE content released, maximum reached)", "setting": "[5]; 150 rpm", "result": 100, "unit": "%"}, {"measurement": "bioavailability", "setting": "[6]", "result": "< 1", "unit": "%"}, {"measurement": "maximum plasma concentration", "setting": "[6]", "result": 1, "unit": "µM"}, {"measurement": "time to reach maximum dissolution / equilibrium solubility", "setting": "[7]", "result": 3, "unit": "h"}]}]}
